Results published in paper PMC2975716 (Journal of Lipid Research, 2010).
Substitutions are numbered along the chain they refer to. Like-named read-outs stand apart in the source and are kept apart here. Marks after values point to notes of the source that are not given here.

What was measured:
Golden Syrian hamsters = experiment: In vivo macrophage-to-feces RCT study; set-up: species or system Golden Syrian hamster; settings: dalcetrapib 100 mg/kg BID, torcetrapib 30 mg/kg QD, anacetrapib 30 mg/kg QD; for [3H]HDL / [3H]plasma: Day 3 after labeled macrophage injection; for [3H]HDL / [3H]plasma / Fecal [3H]total sterols / Fecal total radioactivity: mean ± SD; for Change in liver radioactivity compared with vehicle: day 10, data not shown; for Fecal [3H]total sterols: sum of [3H]neutral sterols and [3H]bile acids; for Fecal [3H]total sterols / Fecal total radioactivity: day 0-10; for Fecal total radioactivity: whole fecal homogenates
[1] = cited from earlier work
CETP [2] = biological target: T1, CETP (Homo sapiens, UniProt P11597); format: binding; settings: 25 µM unlabeled compound, […] label
T1 sequence (P11597 18-493): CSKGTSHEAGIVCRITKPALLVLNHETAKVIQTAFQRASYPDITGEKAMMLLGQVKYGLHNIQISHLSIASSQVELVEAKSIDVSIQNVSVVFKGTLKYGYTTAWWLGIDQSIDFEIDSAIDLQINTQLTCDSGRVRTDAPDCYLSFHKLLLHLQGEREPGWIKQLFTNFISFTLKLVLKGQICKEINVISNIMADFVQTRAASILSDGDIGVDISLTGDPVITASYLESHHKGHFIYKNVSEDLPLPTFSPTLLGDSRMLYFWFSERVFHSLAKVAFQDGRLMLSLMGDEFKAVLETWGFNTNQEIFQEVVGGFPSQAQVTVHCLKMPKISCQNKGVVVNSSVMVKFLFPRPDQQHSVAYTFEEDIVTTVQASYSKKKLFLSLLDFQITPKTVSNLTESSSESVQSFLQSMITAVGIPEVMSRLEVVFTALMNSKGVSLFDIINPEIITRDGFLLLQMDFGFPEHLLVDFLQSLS

CETP [3] = biological target: T1, CETP; format: binding; settings: 25 µM unlabeled compound, coincubation
C13S CETP = biological target: T2, C13S CETP (Homo sapiens, UniProt P11597, C30S); experiment: Transfer of CE from HDL to LDL, scintillation proximity assay, C13S mutant; format: biochemical
T2 sequence (P11597 18-493 C30S): T1 sequence (P11597 18-493) with C13S

CETP [4] = biological target: T1, CETP; experiment: Transfer of CE from HDL to LDL, scintillation proximity assay; format: biochemical
JHC-1 = experiment: Binding to antibody JHC-1
[5] = format: in vivo, human; settings: healthy volunteers, single oral dose 600 mg dalcetrapib
PLTP [6] = biological target: T3, PLTP (Homo sapiens, UniProt P55058); experiment: PLTP activity; format: biochemical; settings: concentrations up to 30 µM; data not shown
T3 sequence (P55058 18-493, species assumed): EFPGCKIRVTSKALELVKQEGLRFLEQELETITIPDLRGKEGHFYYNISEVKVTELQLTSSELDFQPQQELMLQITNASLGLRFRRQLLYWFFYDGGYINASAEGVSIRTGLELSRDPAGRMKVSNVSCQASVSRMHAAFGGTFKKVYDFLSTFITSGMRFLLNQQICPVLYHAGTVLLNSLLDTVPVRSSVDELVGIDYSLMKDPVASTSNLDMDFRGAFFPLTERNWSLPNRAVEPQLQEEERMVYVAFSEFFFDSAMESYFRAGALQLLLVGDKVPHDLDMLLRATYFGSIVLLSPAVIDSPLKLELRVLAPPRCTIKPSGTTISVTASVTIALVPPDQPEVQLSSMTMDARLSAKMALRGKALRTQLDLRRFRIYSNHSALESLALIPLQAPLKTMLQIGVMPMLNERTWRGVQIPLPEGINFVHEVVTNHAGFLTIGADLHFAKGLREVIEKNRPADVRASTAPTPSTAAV

CETP [7] = biological target: T1, CETP; experiment: CETP ELISA on plasma of healthy subjects after single oral 600 mg dalcetrapib; format: in vivo; settings: 22 healthy volunteers
CETP [8] = biological target: T1, CETP; experiment: CETP ELISA with different capture antibodies, in vitro addition to human plasma; settings: 0.01-10 µM
How it was run: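 Test compound dilution series (0.01–10 µM) made in this plasma, held 3 h at 37°C, then assayed by JHC-1-capture/6/6-HRP and 6/2-capture/6/17-HRP ELISAs. Duplicates per donor (n = 14); mean with SD.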

[9] = test system: CETP-induced pre-β-HDL formation; experiment: Quantification of pre-β-HDL by ELISA in incubated human plasma; format: biochemical; settings: endogenous CETP only, 21 h at 37°C
How it was run: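 Human plasma with endogenous CETP at 1.25 μg/ml, no rhCETP added, incubated 21 h at 37°C with or without test compound (0.1, 1, 3, 10 µM). Pre-β-HDL quantified by a pre-β1-selective ELISA. Dose effects assessed by ANCOVA with nested factor.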

PLTP [10] = biological target: T3, PLTP; settings: concentrations up to 30 µM; cited from earlier work
CETP [11] = biological target: T1, CETP; experiment: SPR; format: binding; settings: 5 µM, 60 s, before and after dalcetrapib-thiol injections
[12] = read-out: IC50 for transfer of CE from HDL to LDL by C13S CETP mutant, mean ± SEM, CETP 0.5 µg/ml, 3 h at 37°C
[13] = read-out: IC50 for transfer of CE from HDL to LDL by rhCETP, mean ± SEM, CETP 0.5 µg/ml, 3 h at 37°C
[14] = human plasma of seven donors, 3 h at 37°C

Row | SMILES | [3H]HDL (Golden Syrian hamsters) | [3H]plasma (Golden Syrian hamsters) [kBq/ml] | Change in liver radioactivity compared with vehicle (Golden Syrian hamsters) [%] | Fecal [3H]total sterols (Golden Syrian hamsters) | Fecal total radioactivity (Golden Syrian hamsters) | Displacement of [14C]dalcetrapib-thiol bound to rhCETP (CETP [2]; with 5 mM TCEP) | Decrease in amount of [14C]torcetrapib bound to immobilized rhCETP (CETP [3]) [%] | IC50 (C13S CETP; [12]) [nM] | Effect on binding of [14C]torcetrapib to immobilized rhCETP (CETP [3]) | IC50 (CETP [4]; [13]) [nM] | Change in CETP epitope detection, ELISA with capture antibody 6/2 (CETP [8]; [14]) | further results
1 | COc1cc(F)c(C(C)C)cc1-c1ccc(C(F)(F)F)cc1CN1C(=O)O[C@H](c2cc(C(F)(F)F)cc(C(F)(F)F)c2)[C@@H]1C [anacetrapib] | 0.34 ± 0.07^c kBq/ml | 0.79 ± 0.11 | −9.2 | 9.7 ± 0.9 % of injected | 13.2 ± 1.5 % of injected | neither torcetrapib nor anacetrapib affected | 60 | – | – | – | – | Raise of plasma HDL-C in humans [1]: up to 130%
2 | CCC(CC)CC1(C(=O)Nc2ccccc2SSc2ccccc2NC(=O)C2(CC(CC)CC)CCCCC2)CCCCC1 [dalcetrapib-disulfide] | – | – | – | – | – | – | – | > 100000 | unaffected | 35.2 ± 2.8 | – | –
3 | CCC(CC)CC1(C(=O)Nc2ccccc2S)CCCCC1 [dalcetrapib-thiol] | – | – | – | – | – | did occur when TCEP was present | – | > 100000 | only marginally decreased | 23.7 ± 1.9 | – | Displacement of [14C]dalcetrapib-thiol bound to rhCETP (CETP [2]; absence of TCEP, data not shown): not observed; Binding to JHC-1 (JHC-1): did not bind; Maximum plasma dalcetrapib-thiol level [5]: 628.7 ng/mL; Time of maximum plasma dalcetrapib-thiol level [5]: 4 h; t1/2 ([5]; mean ± SD): 25.5 ± 3.9 h
4 | CCC(CC)CC1(C(=O)Nc2ccccc2SC(=O)C(C)C)CCCCC1 [dalcetrapib] | 0.28 ± 0.04^c kBq/ml | 0.74 ± 0.05 | −42.2 | 12.5 ± 0.5^b % of injected | 17.5 ± 0.5^c % of injected | displaced | – | – | unaffected | – | no change in epitope detection | Raise of HDL-C in humans ([1]; dose of 600 mg): up to 36%; Effect on PLTP activity (PLTP [6]): neither inhibit nor increase PLTP activity; IC50 (C13S CETP): > 100000 nM; Change in CETP detection with 6/2 as capture antibody (CETP [7]): no change was detected; Decrease in CETP detection by the JHC-1-based ELISA (CETP [7]; P < 0.001): 30%; Concentration at which maximum decrease in JHC-1 epitope detection is reached (CETP [8]; human plasma in vitro): 0.5 µM; Concentration from which CETP detection by JHC-1 is decreased (CETP [8]; human plasma in vitro): ≥ 0.1 µM; IC50 (CETP [4]): 205 ± 96.3 nM; Increase in pre-β-HDL ([9]; 1 µM, NS): 4%; Increase in pre-β-HDL ([9]; 3 µM, P < 0.05): 13%; Increase in pre-β-HDL ([9]; 10 µM, P < 0.01): 16%
5 | CCOC(=O)N1c2ccc(C(F)(F)F)cc2[C@@H](N(Cc2cc(C(F)(F)F)cc(C(F)(F)F)c2)C(=O)OC)C[C@H]1CC [torcetrapib] | 0.32 ± 0.07^c kBq/ml | 0.77 ± 0.11 | −28.1 | 11.5 ± 0.5^b % of injected | 16.5 ± 0.5^c % of injected | neither torcetrapib nor anacetrapib affected | 82 | – | – | – | no change in epitope detection | Effect on PLTP activity (PLTP [10]): neither inhibit nor increase PLTP activity; Fecal sterol excretion in clinical studies [1]: not associated with an increase in fecal sterol excretion; Binding to rhCETP following saturation of the dalcetrapib binding site (SPR) (CETP [11]): remained unchanged; Change in CETP epitope detection, ELISA with capture antibody JHC-1 (CETP [8]; [14]): did not change epitope detection
